Activity calls are given as the source filed them. No cut-off for these calls is given here.
Tests used:
[1] = system: Mus musculus; assay: Toxicity in mouse infected with blood stage of Plasmodium berghei assessed as mortality at 160 mg/kg, sc measured on day 1; format: organism-based; parameters: dose 160 mg/kg, route subcutaneous; settings: in vivo
[2] = system: Leishmania donovani; assay: Potency index, ratio of glucantime to compound for antileishmanial activity against Leishmania donovani infected in hamster assessed as 90% suppression of parasitemia at 13 mg/kg/day, im bid administered 4 days measured for 8 days; format: functional; settings: route intramuscular
Procedure, shortened: (§1)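 Hamsters infected with Leishmania donovani were assessed in an 8-day test. Seven animals per drug level received 208, 52 or 13 mg/kg/day. Percent suppression of parasites was calculated against infected, untreated controls (seven to ten animals). Glucantime index G = SD90 of Glucantime / SD90 of the new drug, where SD90 is the dose giving 90% parasite suppression.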

[3] = system: Mus musculus; assay: Toxicity in mouse infected with blood stage of Plasmodium berghei assessed as mortality at 640 mg/kg, sc measured on day 5; format: organism-based; parameters: dose 640 mg/kg, route subcutaneous; settings: in vivo
Procedure, shortened: (§2)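 P. berghei-infected mice, five per group, after subcutaneous dosing. Deaths occurring 2 to 5 days after drug administration are scored as drug toxicity rather than infection.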

[4] = system: Plasmodium berghei; assay: Antimalarial activity against blood stage of Plasmodium berghei infected in mouse assessed as increase in mean survival time at 160 mg/kg, sc; format: functional; settings: route subcutaneous
[5] = system: Plasmodium berghei; assay: Antimalarial activity against blood stage of Plasmodium berghei infected in mouse assessed as increase in mean survival time at 80 mg/kg, sc; format: functional; settings: route subcutaneous
[6] = system: Plasmodium cynomolgi; assay: Antimalarial activity against sporozoite stage of Plasmodium cynomolgi infected in rhesus monkey assessed as radical curative activity measured for 90 days; format: functional, organism-based
[7] = system: Mus musculus; assay: Toxicity in mouse infected with blood stage of Plasmodium berghei assessed as mortality at 320 mg/kg, sc measured on day 5; format: organism-based; parameters: dose 320 mg/kg, route subcutaneous; settings: in vivo; procedure, shortened: as §2
[8] = system: Leishmania donovani; assay: Potency index, ratio of glucantime to compound for antileishmanial activity against Leishmania donovani infected in hamster assessed as 90% suppression of parasitemia at 13 to 208 mg/kg/day, im bid administered 4 days measured for 8 days; format: functional; settings: route intramuscular; procedure, shortened: as §1
[9] = system: Mus musculus; assay: Toxicity in mouse infected with blood stage of Plasmodium berghei assessed as mortality at 160 mg/kg, sc measured on day 2; format: organism-based; parameters: route subcutaneous, dose 160 mg/kg; settings: in vivo; procedure, shortened: as §2
[10] = system: Leishmania donovani; assay: Antileishmanial activity against Leishmania donovani infected in hamster assessed as inhibition of parasitemia at 52 mg/kg/day, im bid administered for 4 days relative to control; format: functional; settings: 96 h, route intramuscular; procedure, shortened: as §1
[11] = system: Leishmania donovani; assay: Potency index, ratio of glucantime to compound for antileishmanial activity against Leishmania donovani infected in hamster assessed as 90% suppression of parasitemia at 208 mg/kg/day, im bid administered 4 days measured for 8 days; format: functional; settings: route intramuscular; procedure, shortened: as §1
[12] = system: Plasmodium berghei; assay: Antimalarial activity against blood stage of Plasmodium berghei infected in mouse assessed as increase in mean survival time at 320 mg/kg, sc; format: functional; settings: route subcutaneous
[13] = system: Mus musculus; assay: Toxicity in mouse infected with blood stage of Plasmodium berghei assessed as mortality at 640 mg/kg, sc measured on day 3; format: organism-based; parameters: dose 640 mg/kg, route subcutaneous; settings: in vivo; procedure, shortened: as §2
[14] = system: Plasmodium berghei; assay: Antimalarial activity against blood stage of Plasmodium berghei infected in mouse assessed as increase in mean survival time at 640 mg/kg, sc; format: functional; settings: route subcutaneous
[15] = system: Trypanosoma brucei rhodesiense; assay: Antitrypanosomal activity against blood stage of Trypanosoma rhodesiense infected in mouse; format: functional, organism-based
[16] = system: Mus musculus; assay: Toxicity in mouse infected with blood stage of Plasmodium berghei assessed as mortality at 320 mg/kg, sc measured on day 2; format: organism-based; parameters: dose 320 mg/kg, route subcutaneous; settings: in vivo; procedure, shortened: as §2
[17] = system: Leishmania donovani; assay: Potency index, ratio of glucantime to compound for antileishmanial activity against Leishmania donovani infected in hamster assessed as 90% suppression of parasitemia at 3.25 mg/kg/day, im bid administered 4 days measured for 8 days; format: functional; settings: route intramuscular
[18] = system: Mus musculus; assay: Toxicity in mouse infected with blood stage of Plasmodium berghei assessed as mortality at 80 to 640 mg/kg, sc measured for 5 days; format: organism-based; parameters: dose 80-640 mg/kg, route subcutaneous; settings: in vivo, 120 h; procedure, shortened: as §2
[19] = system: Schistosoma mansoni; assay: Antiparasitic activity against Schistosoma mansoni infected in mouse assessed as survival up to 49 days at 1280 mg/kg, sc administered through peanut oil on day 2 post infection; format: functional, organism-based; parameters: dose 1280 mg/kg
[20] = system: Mus musculus; assay: Toxicity in mouse infected with blood stage of Plasmodium berghei assessed as mortality at 640 mg/kg, sc measured on day 2; format: organism-based; parameters: dose 640 mg/kg, route subcutaneous; settings: in vivo; procedure, shortened: as §2

| Structure (SMILES) | Activity [3] | Survival [4] | Survival [5] | Activity [6] | Activity [7] | Activity [9] | Survival [12] | Survival [14] | other results |
| --- | --- | --- | --- | --- | --- | --- | --- | --- | --- |
| COc1cc(NC(C)CCCN)c2nc(OC)ccc2c1.O=C(O)/C=C\C(=O)O (stereo unspecified) | Toxic | 7.9 days | 6.1 days | inactive | Toxic |  |  |  | Activity [1]: Toxic; Ratio [2]: 2.4 |
| COc1cc(NC(C)CCCN)c2ncccc2c1 (stereo unspecified) [PRIMAQUINE] | Toxic | 10.8 days | 9.4 days |  | Toxic | Toxic |  |  | Ratio [8]: 0.96 |
| COc1cc(NC(C)CCCN)c2nc(N(C)C)ccc2c1.O=C(O)/C=C/C(=O)O (stereo unspecified) | Toxic | 5.2 days | 4.9 days |  | Toxic |  |  |  | Activity [1]: Toxic; inhibition in vivo at 52 mg/kg/day [10]: 99% |
| COc1cc(NC(C)CCCN)c2nc(Cl)ccc2c1.O=C(O)/C=C\C(=O)O (stereo unspecified) |  | 3 days | 1.2 days | inactive |  | Toxic | 4 days | 5.5 days | Ratio [11]: 0.3; Activity [13]: Toxic; Activity [15]: inactive; Activity [16]: Toxic |
| CCc1ccc2cc(OC)cc(NC(C)CCCN)c2n1.O=C(O)/C=C\C(=O)O (stereo unspecified) |  | 8.3 days | 6.7 days | inactive |  |  | 9.9 days | 13.9 days | Ratio [17]: 10; Activity [18]: Non-toxic; Activity [19]: inactive |
| COc1cc(NC(C)CCCN)c2nc(N)ccc2c1.O=C(O)/C=C\C(=O)O (stereo unspecified) |  |  |  |  |  |  |  |  | Ratio [8]: 0; Activity [19]: inactive |
| C=Cc1ccc2cc(OC)cc(NC(C)CCCN)c2n1.O=C(O)/C=C/C(=O)O (stereo unspecified) |  | 3.3 days | 2.9 days |  |  | Toxic | 5.3 days | 7.9 days | Activity [20]: Toxic; Activity [16]: Toxic |

From ChEMBL document CHEMBL3244124, “Synthesis of 2-substituted primaquine analogues as potential antimalarials” (J Med Chem, 1978)
